Results pooled from the literature.
Lines come from different studies, so protocols differ.
Cnr2: Cannabinoid receptor 2 (Cnr2, Mus musculus, UniProt P47936)
G protein-coupled receptor 88: G protein-coupled receptor 88 (Homo sapiens, UniProt Q9GZN0)
PRKAA1: 5'-AMP-activated protein kinase catalytic subunit alpha-1 (PRKAA1, Homo sapiens, UniProt Q13131)

Structure (SMILES)	target	assay	test system	conditions	quantity	result
CCOC(=O)C(CC)(CCCSCCOCCOCCNc1ccc([N+](=O)[O-])c2nonc12)NC(=O)c1ccc(C2CC2)c(Cc2ccc(F)cc2)n1 (racemic)	Cnr2	cAMP, agonist	–	–	Emax	123%
CCCc1ccc(-c2ccc([C@@H](CO)C(=O)N[C@H](C)c3ccccc3)cc2)cc1	G protein-coupled receptor 88	cAMP, agonist, TR-FRET	–	–	Emax	96%
Nc1ncc(-c2nc(N3CCOCC3)nc(N3CCOCC3)n2)c(C(F)F)n1	Mitogen-activated protein kinase kinase kinase kinase 5 (MAP4K5, Homo sapiens, UniProt Q9Y4K4)	binding, competition with immobilised ligand	–	10 µM	remaining binding	100%
CCC[C@@H](C)COc1ccc([C@@H](CO)C(=O)N[C@H](C)c2ccccc2)cc1	G protein-coupled receptor 88	cAMP, agonist, TR-FRET	CHO	–	Emax	105%
Cc1nn(C)cc1-c1nc2c(N3CCN(Cc4ccc(Cl)cc4)CC3)c(Cl)cnc2[nH]1	PRKAA1	binding, competition with immobilised ligand	–	1 µM	remaining binding	2.4%
C#Cc1n[nH]c2c(-c3cn([C@@H](C)c4ccccn4)c(=O)[nH]c3=O)cc(F)cc12	Protein kinase C theta type (PRKCQ, Homo sapiens, UniProt Q04759)	enzyme activity, inhibitor	–	0.1 µM	inhibition	13.6%
Cc1nc2c(=O)n(C)c(=O)nc-2n(C)n1	Protein disulfide-isomerase (P4HB, Homo sapiens, UniProt P07237)	thermal stability, DSF	–	1 µM	ΔTm	-1.43 °C
CCOC(=O)C(CC)(CCCSCCOCCOCCOCCOCCNC(=O)OC(C)(C)C)NC(=O)c1ccc(C2CC2)c(Cc2ccc(F)cc2)n1 (centres unmarked)	Cnr2	cAMP, agonist	–	–	Emax	84%
Cn1cc(-c2cc(F)cc(N3CCn4c(cc5c4CCCC5)C3=O)c2CO)cc(Nc2ccc(N3CCN(C4COC4)CC3)cn2)c1=O	PRKAA1	enzyme activity, inhibitor	–	0.1 µM	inhibition	0%
CC(C)C[C@H](NC(=O)[C@H]1O[C@@H]1C(=O)O)C(=O)NCCCCN=C(N)N	Procathepsin L (CTSL, Homo sapiens, UniProt P07711)	enzyme activity, inhibitor	–	500 pM	inhibition	13%
CC[C@@H](C)COc1ccc([C@@H](CO)C(=O)N[C@H](C)c2ccccc2)cc1	G protein-coupled receptor 88	cAMP, agonist, TR-FRET	–	–	Emax	96%
Cn1cc(-c2cccc(N3CCc4c(sc5c4CC(C)(C)C5)C3=O)c2CO)cc(Nc2ccncn2)c1=O	Sphingosine kinase 2 (SPHK2, Homo sapiens, UniProt Q9NRA0)	enzyme activity, inhibitor	–	1 µM	inhibition	-1%
COc1ncccc1-c1cnn2ccc(N3CCN(C(=O)OC(C)C)CC3)nc12	Cyclin-dependent kinase 13 (CDK13, Homo sapiens, UniProt Q14004)	binding, competition with immobilised ligand	–	1 µM	remaining binding	95%
CCCCCOc1ccc([C@@H](CO)C(=O)N[C@H](C)c2ccccc2)cc1	G protein-coupled receptor 88	cAMP, agonist, TR-FRET	CHO	–	Emax	103%
